Test results taken from ChEMBL document CHEMBL1154212, “Candenatenins A-F, phenolic compounds from the heartwood of Dalbergia candenatensis” (J Nat Prod, 2009).

Tests used:
Assay type in all cases: functional, cell-based; call rule not given here
MCF7 = assay: Cytotoxicity against human MCF7 cells by SRB staining-based fluorescence cytometry
How it was run: (§1)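 Cytotoxicity assay run with camptothecin as the reference anticancer standard.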

KB = assay: Cytotoxicity against human KB cells by SRB staining-based fluorescence cytometry; how it was run: as §1
HT-29 = assay: Cytotoxicity against human HT-29 cells by SRB staining-based fluorescence cytometry; how it was run: as §1
HeLa = assay: Cytotoxicity against human HeLa cells by SRB staining-based fluorescence cytometry; how it was run: as §1
[1] = Homo sapiens, MCF7, read-out: IC50
[2] = Homo sapiens, KB, read-out: IC50
[3] = Homo sapiens, HT-29, read-out: IC50
[4] = Homo sapiens, HeLa, read-out: IC50

Compound: COc1ccccc1/C=C/C[C@@]1(O)C=CC(=O)CC1
- IC50 (MCF7; [1]): 48.8 µM
- IC50 (KB; [2]): 70.9 µM
- IC50 (HT-29; [3]): 17.8 µM
- IC50 (HeLa; [4]): 54.2 µM

Compound: CO[C@H]1CC(=O)CC[C@@]1(O)C/C=C/c1ccccc1
- IC50 (MCF7; [1]): 44.1 µM
- IC50 (KB; [2]): 85 µM
- IC50 (HT-29; [3]): 48.1 µM
- IC50 (HeLa; [4]): 53.1 µM

Compound: COc1c(O)ccc([C@@H]2C=Cc3cc(O)ccc3O2)c1OC
- IC50 (MCF7; mcf7): Not Active
- IC50 (KB; kb): Not Active
- IC50 (HT-29; ht-29): Not Active
- IC50 (HeLa; hela): Not Active

Compound: COc1ccc([C@@H]2COc3c(ccc(O)c3C/C=C(\C)CCC=C(C)C)C2)cc1
- IC50 (MCF7; mcf7): Not Active
- IC50 (KB; kb): Not Active
- IC50 (HT-29; ht-29): Not Active
- IC50 (HeLa; hela): Not Active

Compound: COc1cc(O)c2c(c1)O[C@H](c1ccccc1)[C@@H](O)C2=O
- IC50 (MCF7; [1]): 49.3 µM
- IC50 (KB; [2]): 73.8 µM
- IC50 (HT-29; [3]): 46.5 µM
- IC50 (HeLa; [4]): 79 µM

Compound: COc1ccc2c(c1O)OC[C@@H]1c3cc4c(cc3O[C@H]21)OCO4
- IC50 (MCF7; mcf7): Not Active
- IC50 (KB; kb): Not Active
- IC50 (HT-29; ht-29): Not Active
- IC50 (HeLa; hela): Not Active

Compound: O=C1C=C[C@](O)(C/C=C/c2ccccc2)CC1 [(1'R)-CANDENATENIN B]
- IC50 (MCF7; [1]): 54.4 µM
- IC50 (KB; [2]): 83.7 µM
- IC50 (HT-29; [3]): 19.7 µM
- IC50 (HeLa; [4]): 55.7 µM

Compound: CC[C@@]1(O)C(=O)OCc2c1cc1n(c2=O)Cc2cc3ccccc3nc2-1 [CAMPTOTHECIN]
- IC50 (MCF7; [1]): 1.22 µM
- IC50 (KB; [2]): 1.22 µM
- IC50 (HT-29; [3]): 1.22 µM
- IC50 (HeLa; [4]): 1.22 µM

Compound: COc1ccc(/C=C/Cc2ccc(O)c(OC)c2OC)cc1O [CANDENATENIN A]
- IC50 (MCF7; [1]): 74.3 µM
- IC50 (KB; [2]): 42.7 µM
- IC50 (HT-29; [3]): 41.1 µM
- IC50 (HeLa; [4]): 79 µM

Compound: COc1ccc2c(c1C/C=C(\C)CCC=C(C)C)OC[C@@H]1c3cc4c(cc3O[C@H]21)OCO4 [NUTIDUCOL]
- IC50 (MCF7; mcf7): Not Active
- IC50 (KB; kb): Not Active
- IC50 (HT-29; ht-29): Not Active
- IC50 (HeLa; hela): Not Active

Compound: CC(C)=CCC/C(C)=C/Cc1c(O)cc(O)c2c1O[C@H](c1ccc(O)cc1)CC2=O [SOPHORAFLAVANONE A]
- IC50 (MCF7; mcf7): Not Active
- IC50 (KB; kb): Not Active
- IC50 (HT-29; ht-29): Not Active
- IC50 (HeLa; hela): Not Active
